According to ChEMBL document CHEMBL3621120, “Discovery of ((4-(5-(Cyclopropylcarbamoyl)-2-methylphenylamino)-5-methylpyrrolo[1,2-f][1,2,4]triazine-6-carbonyl)(propyl)carbamoyloxy)methyl-2-(4-(phosphonooxy)phenyl)acetate (BMS-751324), a Clinical Prodrug of p38α MAP Kinase Inhibitor” (J Med Chem, 2015):

Columns and labels:
[1] = molecular target: T1, Alkaline phosphatase, placental type (Homo sapiens, UniProt P05187); test: Stability assessed as human placental ALP-mediated drug degradation by measuring compound remaining level in pH 7.5 tris buffer at 10 uM incubated for 0.25 hrs in presence of HALT phosphatase inhibitor cocktail by LC/MS/MS method; assay type: ADME; details: pH 7.5, with HALT phosphatase inhibitor cocktail, read-out: Stability
In short: (§1)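 Human placental alkaline phosphatase (1 unit/mL) incubated with compound at 10 µM in 89 mM tris buffer, pH 7.5, 37 °C; reactions in triplicate started by compound addition, sampled at 0, 15, 30, 60 min. For inhibition, HALT phosphatase inhibitor cocktail (100x dilution) added before compound. Samples quenched into EDTA, acetonitrile added, centrifuged, remaining compound measured by LC/MS/MS.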

Cynomolgus monkey [2] = test: Cmax in cynomolgus monkey assessed as plasma BMS-582949 level at 10 mg/kg, po dose equivalent to BMS-582949 after 24 hrs by LC/MS/MS method; assay type: ADME, organism-based, Macaca fascicularis; parameters: dose 10 mg/kg, route oral; details: in vivo
In short: (§2)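 Three overnight-fasted male cynomolgus monkeys (4.2-5.2 kg) given prodrug by oral gavage at 10 or 30 mg/kg, 5 mL/kg methocel suspension, one-week washout between doses. Femoral artery blood pre-dose and 0.25-24 h post-dose; plasma (centrifuged 4 °C) stored -20 °C and analysed by LC/MS/MS for parent.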

[3] = molecular target: T1, Alkaline phosphatase, placental type; test: Stability assessed as human placental ALP-mediated drug degradation by measuring compound remaining level in pH 7.5 tris buffer at 10 uM incubated for 0.5 hrs in presence of HALT phosphatase inhibitor cocktail by LC/MS/MS method; assay type: ADME; details: pH 7.5, with HALT phosphatase inhibitor cocktail, read-out: Stability; in short: as §1
Liver carboxylesterase [4] = molecular target: T2, Liver carboxylesterase (Sus scrofa, UniProt Q29550); test: Stability assessed as porcine liver esterase-mediated drug degradation by measuring compound remaining level in pH 7.4 potassium phosphate buffer at 10 uM incubated for 0.5 hrs by LC/MS/MS; assay type: ADME, tissue-based; details: pig, read-out: Stability
T2 sequence (Q29550 whole entry): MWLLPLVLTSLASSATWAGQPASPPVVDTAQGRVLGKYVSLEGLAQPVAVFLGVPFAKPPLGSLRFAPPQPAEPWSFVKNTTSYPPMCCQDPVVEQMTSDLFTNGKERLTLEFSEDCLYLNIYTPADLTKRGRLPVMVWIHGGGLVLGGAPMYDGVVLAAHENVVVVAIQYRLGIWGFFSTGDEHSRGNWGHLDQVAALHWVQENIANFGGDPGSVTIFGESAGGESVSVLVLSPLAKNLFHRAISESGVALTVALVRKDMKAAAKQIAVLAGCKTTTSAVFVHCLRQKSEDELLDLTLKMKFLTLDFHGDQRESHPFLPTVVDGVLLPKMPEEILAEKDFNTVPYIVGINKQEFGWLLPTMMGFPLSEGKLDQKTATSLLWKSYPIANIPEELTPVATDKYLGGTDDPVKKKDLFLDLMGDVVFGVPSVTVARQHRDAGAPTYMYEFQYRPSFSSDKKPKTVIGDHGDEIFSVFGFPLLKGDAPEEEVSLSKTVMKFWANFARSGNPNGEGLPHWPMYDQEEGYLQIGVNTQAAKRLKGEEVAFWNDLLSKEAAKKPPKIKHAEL
In short: (§3)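 Porcine liver esterase with substrate at 10 µM in 89 mM potassium phosphate pH 7.4, 37 °C. Reaction started by adding compound. Aliquots taken at 0, 15, 30 and 60 min and quenched with acetonitrile. After centrifugation at 4 °C, percent remaining quantified by LC/MS/MS.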

Rattus norvegicus [5] = test: Bioavailability in Sprague-Dawley rat assessed as plasma BMS-582949 level at 100 mg/kg, po dose equivalent to BMS-582949 after 24 hrs by LC/MS/MS method; assay type: ADME, organism-based; details: in vivo
Cynomolgus monkey [6] = test: Bioavailability in cynomolgus monkey assessed as plasma BMS-582949 level at 10 mg/kg, po dose equivalent to BMS-582949 after 24 hrs by LC/MS/MS method; assay type: ADME, organism-based, Macaca fascicularis; details: in vivo; in short: as §2
[7] = Stability in pH 7.4 solution assessed as half-life at 37 degC; assay type: physicochemical
Cynomolgus monkey [8] = test: Cmax in cynomolgus monkey assessed as plasma BMS-582949 level at 30 mg/kg, po dose equivalent to BMS-582949 after 24 hrs by LC/MS/MS method; assay type: ADME, organism-based, Macaca fascicularis; parameters: dose 30 mg/kg, route oral; details: in vivo; in short: as §2
[9] = molecular target: T1, Alkaline phosphatase, placental type; test: Stability assessed as human placental ALP-mediated drug degradation by measuring compound remaining level in pH 7.5 tris buffer at 10 uM incubated for 0.5 hrs by LC/MS/MS method; assay type: ADME; details: read-out: Stability; in short: as §1
Rattus norvegicus [10] = test: AUC in Sprague-Dawley rat assessed as plasma BMS-582949 level at 10 mg/kg, po dose equivalent to BMS-582949 after 24 hrs by LC/MS/MS method; assay type: ADME, organism-based; parameters: time < 24 hr, dose 10 mg/kg, route oral; details: in vivo
Rattus norvegicus [11] = test: Cmax in Sprague-Dawley rat assessed as plasma BMS-582949 level at 10 mg/kg, po dose equivalent to BMS-582949 after 24 hrs by LC/MS/MS method; assay type: ADME, organism-based; parameters: dose 10 mg/kg, route oral; details: in vivo
Rattus norvegicus [12] = test: Inhibition of paw swelling in Lewis rat adjuvant arthritis model assessed as reduction in hind paw volume at 1 mg/kg, po bid dose equivalent to BMS-582949 beginning on day 11 post adjuvant challenge by volume displacement plethysmometry method relative to control; assay type: functional; details: 264 h
In short: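 Male Lewis rats given complete Freund's adjuvant on day 1; from day 11 compounds dosed orally BID in 0.5 mL vehicle (prodrug as aqueous suspension in 0.75% Methocel, 0.1% Tween 80; parent in PEG 300). Paw volume measured 3 times per week for rest of study; paw swelling inhibition reported.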

[13] = molecular target: T1, Alkaline phosphatase, placental type; test: Stability assessed as human placental ALP-mediated drug degradation by measuring compound remaining level in pH 7.5 tris buffer at 10 uM incubated for 0.25 hrs by LC/MS/MS method; assay type: ADME; details: read-out: Stability; in short: as §1
Liver carboxylesterase [14] = molecular target: T2, Liver carboxylesterase; test: Stability assessed as porcine liver esterase-mediated drug degradation by measuring compound remaining level in pH 7.4 potassium phosphate buffer at 10 uM incubated for 1 hr by LC/MS/MS; assay type: ADME, tissue-based; details: pig, read-out: Stability; in short: as §3
Rattus norvegicus [15] = test: Bioavailability in Sprague-Dawley rat assessed as plasma BMS-582949 level at 10 mg/kg, po dose equivalent to BMS-582949 after 24 hrs by LC/MS/MS method; assay type: ADME, organism-based; details: in vivo
Rattus norvegicus [16] = test: Bioavailability in Sprague-Dawley rat assessed as plasma BMS-582949 level at 1 mg/kg, po dose equivalent to BMS-582949 after 24 hrs by LC/MS/MS method; assay type: ADME, organism-based; details: in vivo
Rattus norvegicus [17] = test: AUC in Sprague-Dawley rat assessed as plasma BMS-582949 level at 100 mg/kg, po dose equivalent to BMS-582949 after 24 hrs by LC/MS/MS method; assay type: ADME, organism-based; parameters: time < 24 hr, dose 100 mg/kg, route oral; details: in vivo
Cynomolgus monkey [18] = test: AUC in cynomolgus monkey assessed as plasma BMS-582949 level at 10 mg/kg, po dose equivalent to BMS-582949 after 24 hrs by LC/MS/MS method; assay type: ADME, organism-based, Macaca fascicularis; parameters: time < 24 hr, dose 10 mg/kg, route oral; details: in vivo; in short: as §2
[19] = molecular target: T1, Alkaline phosphatase, placental type; test: Stability assessed as human placental ALP-mediated drug degradation by measuring compound remaining level in pH 7.5 tris buffer at 10 uM incubated for 1 hr in presence of HALT phosphatase inhibitor cocktail by LC/MS/MS method; assay type: ADME; details: pH 7.5, with HALT phosphatase inhibitor cocktail
In short: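 Human placental ALP (1 unit/mL) with HALT phosphatase inhibitor cocktail at 100x dilution, added before the test compound (10 µM). Buffer 89 mM tris pH 7.5, 37 °C, triplicate. Sampled at 0, 15, 30 and 60 min, quenched with EDTA and acetonitrile, centrifuged, and percent remaining determined by LC/MS/MS.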

T1 sequence (P05187 whole entry): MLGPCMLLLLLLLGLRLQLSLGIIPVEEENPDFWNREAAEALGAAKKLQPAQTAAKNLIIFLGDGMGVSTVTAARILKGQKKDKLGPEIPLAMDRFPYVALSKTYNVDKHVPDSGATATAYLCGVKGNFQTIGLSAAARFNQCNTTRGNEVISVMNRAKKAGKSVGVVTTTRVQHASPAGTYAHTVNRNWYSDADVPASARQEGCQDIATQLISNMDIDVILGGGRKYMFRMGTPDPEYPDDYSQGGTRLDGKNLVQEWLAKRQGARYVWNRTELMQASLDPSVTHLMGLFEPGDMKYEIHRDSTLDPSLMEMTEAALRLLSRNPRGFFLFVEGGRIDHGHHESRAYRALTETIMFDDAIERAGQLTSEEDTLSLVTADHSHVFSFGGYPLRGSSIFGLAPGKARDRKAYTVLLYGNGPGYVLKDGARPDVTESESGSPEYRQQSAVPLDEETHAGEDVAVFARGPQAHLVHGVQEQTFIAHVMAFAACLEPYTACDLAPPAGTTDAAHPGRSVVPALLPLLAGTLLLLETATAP

CCCN(C(=O)OCOC(=O)Cc1ccc(OP(=O)(O)O)cc1)C(=O)c1cn2ncnc(Nc3cc(C(=O)NC4CC4)ccc3C)c2c1C
remaining at 0.25 h, 10 µM [1]: 100%
Cmax (Cynomolgus monkey [2]): 12 µM
remaining at 0.5 h, 10 µM [3]: 94%
remaining at 0.5 h, 10 µM (Liver carboxylesterase [4]): 100%
F (Rattus norvegicus [5]): 115%
F (Cynomolgus monkey [6]): 51%
half-life [7]: 37 h
Cmax (Cynomolgus monkey [8]): 29 µM
remaining at 0.5 h, 10 µM [9]: 11.1%
AUC (Rattus norvegicus [10]): 78 µM·h
Cmax (Rattus norvegicus [11]): 18 µM
inhibition in vivo at 1 mg/kg (Rattus norvegicus [12]): 39%
remaining at 0.25 h, 10 µM [13]: 12.5%
remaining at 1 h, 10 µM (Liver carboxylesterase [14]): 100%
F (Rattus norvegicus [15]): 103%
F (Rattus norvegicus [16]): 41%
AUC (Rattus norvegicus [17]): 875 µM·h
AUC (Cynomolgus monkey [18]): 24 µM·h
remaining at 1 h, 10 µM [19]: 64.5%
